pIC50: −log10 of the molar value.
Legend:
Veronica hederifolia = assay: Post-emergence herbicidal activity against Veronica hederifolia compound treated as foliar application measured after 2 weeks; format: functional
Outline: (§1)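 Greenhouse post-emergence foliar screen in 64 cm² pots. Seed treatments were used on some species to aid germination. Plants were grown 7–21 days at 23–29 °C day/22–28 °C night under a 15 h photoperiod. Sprayed at 2–12 cm height and the 1–4 true leaf stage.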

Setaria faberi = assay: Post-emergence herbicidal activity against Setaria faberi (Giant Foxtail) compound treated as foliar application measured after 2 weeks; format: functional; outline: as §1
Sorghum halepense = assay: Post-emergence herbicidal activity against Sorghum halepense (Johnson grass) compound treated as foliar application measured after 2 weeks; format: functional; outline: as §1
Oryza sativa = assay: Phytotoxicity against Oryza sativa (rice); format: organism-based; settings: in vivo
Helianthus = assay: Post-emergence herbicidal activity against Helianthus spp. compound treated as foliar application measured after 2 weeks; format: functional; outline: as §1
Chenopodium album = assay: Post-emergence herbicidal activity against Chenopodium album compound treated as foliar application measured after 2 weeks; format: functional; outline: as §1
Stellaria media = assay: Post-emergence herbicidal activity against Stellaria media compound treated as foliar application measured after 2 weeks; format: functional; outline: as §1
Abutilon theophrasti = assay: Post-emergence herbicidal activity against Abutilon theophrasti (velvetleaf) compound treated as foliar application measured after 2 weeks; format: functional; outline: as §1
Ipomoea = assay: Post-emergence herbicidal activity against Ipomoea spp. compound treated as foliar application measured after 2 weeks; format: functional; outline: as §1
Xanthium strumarium = assay: Post-emergence herbicidal activity against Xanthium strumarium (cocklebur) compound treated as foliar application measured after 2 weeks; format: functional; outline: as §1
Fallopia convolvulus = assay: Post-emergence herbicidal activity against Fallopia convolvulus compound treated as foliar application measured after 2 weeks; format: functional; outline: as §1
Ipomoea hederacea = assay: Post-emergence herbicidal activity against Ipomoea hederacea (ivy-leaved morning glory) compound treated as foliar application measured after 2 weeks; format: functional; outline: as §1
Echinochloa crus-galli = assay: Post-emergence herbicidal activity against Echinochloa crus-galli (barnyard grass) compound treated as foliar application measured after 2 weeks; format: functional; outline: as §1
Amaranthus retroflexus = assay: Post-emergence herbicidal activity against Amaranthus retroflexus compound treated as foliar application measured after 2 weeks; format: functional; outline: as §1
Avena fatua = assay: Post-emergence herbicidal activity against Avena fatua compound treated as foliar application measured after 2 weeks; format: functional; outline: as §1
Alopecurus = assay: Post-emergence herbicidal activity against Alopecurus spp. compound treated as foliar application measured after 2 weeks; format: functional; outline: as §1
Datura stramonium = assay: Post-emergence herbicidal activity against Datura stramonium compound treated as foliar application measured after 2 weeks; format: functional; outline: as §1
Digitaria sanguinalis = assay: Post-emergence herbicidal activity against Digitaria sanguinalis (hairy crabgrass) compound treated as foliar application measured after 2 weeks; format: functional; outline: as §1
[1] = Inhibition of acetolactatae synthase; settings: read-out: I50
Outline: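 Barley ALS: etiolated shoots of 5–6 d old Hector Spring barley homogenized at 0–4 °C in 20 mM HEPES pH 7.2, 1 mM EDTA, 5 mM DTT, then 33% (NH4)2SO4 cut. Reaction: 20 mM HEPES pH 7.2, 5 mM MgCl2, 0.25 mM TPP, FAD, 22.5 mM pyruvate, 0.7% DMSO final, 37 °C, 30 min. Acid decarboxylation to acetoin, then creatine/1-naphthol colour read at 530 nm. Reported as I50 (nM).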

Row | Structure (SMILES) | GR80 (Veronica hederifolia) [ppm] | GR80 (Setaria faberi) [ppm] | GR80 (Sorghum halepense) [ppm] | GR20 (Oryza sativa) [ppm] | GR80 (Helianthus) [ppm] | GR80 (Chenopodium album) [ppm] | GR80 (Stellaria media) [ppm] | GR80 (Abutilon theophrasti) [ppm] | GR80 (Ipomoea) [ppm] | GR80 (Xanthium strumarium) [ppm] | GR80 (Fallopia convolvulus) [ppm] | GR80 (Ipomoea hederacea) [ppm] | GR80 (Echinochloa crus-galli) [ppm] | GR80 (Amaranthus retroflexus) [ppm] | GR80 (Avena fatua) [ppm] | GR80 (Alopecurus) [ppm] | GR80 (Datura stramonium) [ppm] | GR80 (Digitaria sanguinalis) [ppm] | pIC50 [1]
1 | COc1cnc(OC)n2nc(NS(=O)(=O)c3c(OCCCF)cccc3C(F)(F)F)nc12 | 15 | 250 | 250 | > 250 | 15 | 15 | 15 | 15 | 15 | 15 | 15 | 15 | 125 | 15 | 250 | 250 | 15 | 250 | –
2 | COc1ncc(Cl)c2nc(NS(=O)(=O)c3c(Cl)cccc3Cl)nn12 | 1 | 4 | 4 | 4 | 1 | 1 | 1 | 1 | 1 | 1 | 1 | 1 | 4 | 1 | 4 | 4 | 1 | 4 | 9.22
3 | COc1ncc(F)c2nc(NS(=O)(=O)c3c(Cl)cccc3Cl)nn12 | 19 | >125 | >125 | > 125 | 19 | 19 | 19 | 19 | 19 | 19 | 19 | 19 | >125 | 19 | >125 | >125 | 19 | >125 | 7.92
4 | COc1ncc(C)c2nc(NS(=O)(=O)c3c(Cl)cccc3Cl)nn12 | <15 | 250 | 250 | 250 | <15 | <15 | <15 | <15 | <15 | <15 | <15 | <15 | 250 | <15 | 250 | 250 | <15 | 250 | 8.15
5 | CCOc1cnc(OC)n2nc(NS(=O)(=O)c3c(Cl)cccc3Cl)nc12 | 216 | 250 | 250 | 250 | 216 | 216 | 216 | 216 | 216 | 216 | 216 | 216 | 250 | 216 | 250 | 250 | 216 | 250 | 8.70
6 | COc1nc(F)cc2nc(NS(=O)(=O)c3c(Cl)cccc3Cl)nn12 | 62 | 8 | 8 | 8 | 62 | 62 | 62 | 62 | 62 | 62 | 62 | 62 | 8 | 62 | 8 | 8 | 62 | 8 | 7.57
7 | COc1cc2nc(NS(=O)(=O)c3c(Cl)cccc3Cl)nn2c(OC)n1 | >1000 | >1000 | >1000 | > 1000 | >1000 | >1000 | >1000 | >1000 | >1000 | >1000 | >1000 | >1000 | >1000 | >1000 | >1000 | >1000 | >1000 | >1000 | 6.71
8 | COc1ccccc1S(=O)(=O)Nc1nc2c(OC)cnc(OC)n2n1 | 1 | 1 | 1 | < 1 | 1 | 1 | 1 | 1 | 1 | 1 | 1 | 1 | 2 | 1 | 1 | 1 | 1 | 1 | –
9 | COc1cnc(OC)n2nc(NS(=O)(=O)c3ccccc3C(F)(F)F)nc12 | 13 | 435 | 435 | < 1 | 13 | 13 | 13 | 13 | 13 | 13 | 13 | 13 | 250 | 13 | 435 | 435 | 13 | 435 | –
10 | COc1cnc(OC)n2nc(NS(=O)(=O)c3cc(Cl)ccc3Cl)nc12 | 19 | >1000 | >1000 | < 2 | 19 | 19 | 19 | 19 | 19 | 19 | 19 | 19 | 1000 | 19 | >1000 | >1000 | 19 | >1000 | –
11 | COc1cnc(OC)n2nc(NS(=O)(=O)c3cc(Cl)cc(Cl)c3)nc12 | 126 | >1000 | >1000 | 62 | 126 | 126 | 126 | 126 | 126 | 126 | 126 | 126 | >1000 | 126 | >1000 | >1000 | 126 | >1000 | –
12 | COc1cccc(OC)c1S(=O)(=O)Nc1nc2c(OC)cnc(OC)n2n1 | 0.5 | <0.1 | <0.1 | < 0.5 | 0.5 | 0.5 | 0.5 | 0.5 | 0.5 | 0.5 | 0.5 | 0.5 | <0.5 | 0.5 | <0.1 | <0.1 | 0.5 | <0.1 | –
13 | COc1cccc(C(F)(F)F)c1S(=O)(=O)Nc1nc2c(OC)cnc(OC)n2n1 | <0.2 | 1 | 1 | 2 | <0.2 | <0.2 | <0.2 | <0.2 | <0.2 | <0.2 | <0.2 | <0.2 | 1 | <0.2 | 1 | 1 | <0.2 | 1 | –
